Screening data from PubChem.
Only some compounds are listed: those with a hit (about 2.1% of all), similar ones and a draw of the others.
PDI inh: inhibitors of human PDI, primary screen, biochemical, turbidity, single point, plate reader | Protein disulfide-isomerase (Homo sapiens), P07237 | PDI insulin aggregation turbidity, A650, 90 min | inhibition, % at 10 µM | 350,000 tested, 0.052% active | AID 588391, 2011;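 active = mean inhibition across replicates of 30% or more, whatever share of single replicates reach that level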
ERp5 block: inhibitors of ERp5-driven insulin aggregation, primary screen, biochemical, turbidity, absorbance 650 nm, single point. 90 min. inhibition, % at 9.99 µM. 350,000 tested, 0.05% active;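 active = mean replicate inhibition above about 25%, with every replicate also reaching it, limit read from the data, passing the limit was not always enough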
FN deposit inh: inhibitors of fibronectin matrix deposition, primary screen, AH1F cells, Alexa488-fibronectin fluorescence, plate reader. AID 743247, 2014. inhibition, % at 12.6 µM. 350,000 tested, 0.086% active. AH1F fibroblasts, overnight;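 active = mean inhibition across replicates of 30% or more, regardless of how many single replicates reach that level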;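 note: positive control wells lacked labelled fibronectin entirely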
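Material: AH1F fibroblast monolayer depositing Alexa488-labelled fibronectin into matrix | Input: 10000 AH1F cells/well | Medium: DMEM plus 2% serum, read in PBS | Reagent: Alexa488-fibronectin, 24 nM final in well | Compound dosing: One dose per compound, pinned | Schedule: 1 h adhesion, overnight exposure | Measured by: Fluorescence at 485 nm excitation, 525 nm emission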
MLL AF4-AF9 inh: inhibitors of AF4 peptide binding to AF9, primary screen, biochemical, AlphaScreen, biotin-AF4 peptide, FLAG-AF9, single point; AID 651704, 2012; inhibition, % at 10 µM; Protein AF-9 (Homo sapiens), P42568; 350,000 tested, 0.47% active;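 active = every replicate reaching a set inhibition limit, whatever the replicate mean, cut at about 25% in these data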;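 note: 0% = plate neutral control median and 100% = total signal loss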
Target sequence (P42568 whole entry, looked up): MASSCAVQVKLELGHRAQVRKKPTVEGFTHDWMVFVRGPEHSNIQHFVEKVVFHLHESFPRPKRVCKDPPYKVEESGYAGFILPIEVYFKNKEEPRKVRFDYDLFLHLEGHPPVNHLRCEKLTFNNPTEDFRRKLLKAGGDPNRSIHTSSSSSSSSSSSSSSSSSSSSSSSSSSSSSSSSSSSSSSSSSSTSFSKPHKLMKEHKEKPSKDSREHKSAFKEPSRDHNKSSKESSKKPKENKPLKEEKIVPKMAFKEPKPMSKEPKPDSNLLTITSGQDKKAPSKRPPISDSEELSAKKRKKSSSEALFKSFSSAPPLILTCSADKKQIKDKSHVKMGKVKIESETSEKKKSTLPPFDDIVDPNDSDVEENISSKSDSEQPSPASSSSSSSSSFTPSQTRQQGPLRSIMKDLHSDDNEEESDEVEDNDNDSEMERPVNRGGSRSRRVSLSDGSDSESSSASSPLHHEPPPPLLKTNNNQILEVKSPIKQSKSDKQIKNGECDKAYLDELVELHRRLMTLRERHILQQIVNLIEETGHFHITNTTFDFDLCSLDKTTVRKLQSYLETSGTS
ARNT TACC3 PPI: disruptors of ARNT/TACC3 protein interaction, primary screen, biochemical, AlphaScreen, single concentration | AlphaScreen His-ARNT PAS-B/GST-TACC3 binding, luminescence; TACC3 fragment carries E629A point mutation | Transforming acidic coiled-coil-containing protein 3 (Homo sapiens), Q9Y6A5 | AID 623870, 2012 | inhibition, % at 9.99 µM | 390,000 tested, 0.66% active;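 active = mean inhibition of replicates at least 50% and at least half of replicates each reaching 50%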;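 note: 0% = complete ARNT plus TACC3 wells and 100% = ARNT alone without TACC3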
FGF22 binding: binders of human FGF22 protein, primary screen, FGF22 synaptogenesis inhibitor project, biophysical, thermal shift, single point. 340,000 tested, 1.5% active. AID 651658, 2012. recombinant FGF22 thermal shift, SYPRO orange fluorescence; percent of sucrose octasulfate shift, DMSO zero. activity (Tm shift, normalised), % at 9.99 µM. Fibroblast growth factor 22 (Homo sapiens), Q9HCT0;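 active = mean Tm shift, scaled 0 neutral to 100 positive control, at about 1.3% or above, every replicate too, limit read from the data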
Active calls of the source: *; . = no result shown.

SMILES | PDI inh | ERp5 block | FN deposit inh | MLL AF4-AF9 inh | ARNT TACC3 PPI | FGF22 binding
COCCN(C)C(=O)CC1C(=O)NCCN1CC(c1ccccc1)c1ccccc1 (centres undefined) | -2 | -1 | 2 | 0 | 0 | 44*
CC(=O)OCC1OC(Sc2cccc3cccnc23)C(OC(C)=O)C(OC(C)=O)C1OC(C)=O (centres undefined) | 11 | . | -4 | . | 68* | .
COc1ccc2c(Cl)c(C(=O)NC3CCS(=O)(=O)C3)sc2c1 (centres undefined) | 0 | . | . | . | -1 | .
COc1ccc(-c2cn(CC[C@H]3CC[C@@H](NC(=O)Nc4ccc(F)cc4)[C@H](CO)O3)nn2)cc1 | . | -8 | 11 | -3 | . | .
O=C(C[C@H]1CC[C@@H](NC(=O)Nc2cc(F)ccc2F)[C@H](CO)O1)Nc1ccc(-c2ccccc2)cc1 | . | 5 | 0 | -14 | 48* | .
COc1ccc(OCC(O)CN2CCN(Cc3ccc4c(c3)OCO4)CC2)cc1 (centres undefined) | -3 | 0 | -1 | 3 | 47* | 0
C#CCn1c(=NC(=O)c2ccco2)sc2cccc(Cl)c21 | 4 | -1 | -5 | 31* | -1 | 0
COc1ccccc1N1CCN(C2=Nc3cccc4cccc2c34)CC1 | 2 | 3 | . | 30* | 20 | 0
CCC(=O)N(C)C[C@@H]1Oc2cc(-c3ccncc3)ccc2S(=O)(=O)N([C@@H](C)CO)C[C@@H]1C | . | -3 | . | -1 | -6 | 0
CC12CCC3c4ccc(O)cc4CCC3C1CCC2=O (centres undefined) | 45* | -10 | 5 | -4 | -4 | 0
Cc1ccc(N(Cc2ccc(C(=O)NCC3CCCO3)cc2)S(C)(=O)=O)cc1C (centres undefined) | -3 | -1 | -2 | 0 | 9 | 43*
COc1ccccc1OCC(=O)N/N=C1/C=C(C)CC1 | 3 | -3 | -1 | 0 | -5 | 43*
COc1ccc(C(=O)N/N=C/c2cccc3cccnc23)cc1 | 1 | . | . | . | 88* | .
O=C(Nc1ccc2c(c1)[C@H]1C[C@H](CC(=O)N3CCOCC3)O[C@H](CO)[C@H]1O2)C1CCC1 | . | . | -11 | . | -1 | 0
O=C(NCc1ccccn1)c1ccc(/C=N/O)nc1 | -8 | . | . | . | 38* | .
Cc1cc(OC(=O)c2ccccc2Cl)c([N+](=O)[O-])c(=O)[nH]1 | 1 | 4 | 6 | -15 | 2 | 0
C/C(=N\NC(=O)c1cccnc1)c1cc2ccccc2o1 | 1 | -3 | 2 | -1 | 10 | 43*
C[C@H]1CCCCO[C@@H](CN(C)Cc2ccc(C(F)(F)F)cc2)[C@@H](C)CN([C@@H](C)CO)C(=O)c2cc(NC(=O)C3CCCCC3)ccc2O1 | . | . | . | . | -2 | 0
CC(=O)N1CCN(CC(=O)Nc2ccc(Cl)c(S(=O)(=O)N(C)C)c2)CC1 | 4 | -16 | 2 | 5 | 1 | 0
O=C(C[C@@H]1C=C[C@H](NC(=O)Cc2ccccn2)[C@@H](CO)O1)NCCc1ccncc1 | . | 1 | -10 | -1 | 47* | -1
C[C@@H]1CN([C@H](C)CO)C(=O)c2cc(NS(=O)(=O)c3ccc(F)cc3)ccc2O[C@@H]1CN(C)CC1CC1 | . | 9 | -13 | 0 | -6 | 0
CCNc1cc2n(c(=O)n1)CCc1cc(OC)c(OC)cc1-2 | 6 | 1 | -13 | . | 26 | .
CN(C)c1cccc(/C=C(\C#N)c2ccccc2)c1 | 3 | 2 | 18 | 26* | 14 | 0
Cc1cccc(-c2ccc([C@H]3[C@H]4CN(C(=O)c5cccnc5)CCCCN4[C@H]3CO)cc2)c1 | . | -6 | . | 26* | -1 | 0
CC(C)N(C(=O)COC(=O)[C@H](C)NC(N)=O)c1ccccc1 | 3 | -7 | . | -1 | 7 | 43*
SMILES | PDI inh | ERp5 block | FN deposit inh | MLL AF4-AF9 inh | ARNT TACC3 PPI | FGF22 binding
CO[C@H]1CN(C)C(=O)c2ccc(NS(C)(=O)=O)cc2OC[C@H](C)NC[C@@H]1C | . | . | -23 | . | . | .
CC(C)NC(=O)N(C)C[C@H]1Oc2ccccc2C(=O)N(C)C[C@@H]1C | . | . | 0 | . | . | .
CC(=O)Nc1ccc2c(c1)C(=O)N(C)[C@H]1CC[C@@H](CC(=O)Nc3cn(C)nc3C)O[C@@H]1CO2 | . | -6 | 5 | 1 | 5 | 0
COc1cccc(-c2cc(=O)[nH][nH]2)c1 | 6 | -10 | -3 | 3 | 2 | 0
COc1ccc(C(NC(C)=O)c2ccc3cccnc3c2O)c(OC)c1 (centres undefined) | 9 | . | . | . | 64* | .
CNC[C@H]1OCc2ccccc2-c2c(n(C)c3ccccc23)C(=O)N([C@@H](C)CO)C[C@@H]1C | . | . | -21 | . | . | .
CC(=O)c1ccc(N2CCN(C(=O)CCCn3c(=O)[nH]c4ccccc4c3=O)CC2)cc1 | -8 | -6 | -5 | 0 | 4 | 43*
Cc1ccc(S(=O)(=O)Nc2ccc3c(c2)C(=O)N([C@@H](C)CO)C[C@@H](C)[C@@H](CN(C)C(=O)NC2CCCCC2)OCCCC[C@@H](C)O3)cc1 | . | -4 | . | -1 | 0 | -1
COc1cccc(-c2ccc([C@@H]3[C@@H](CO)N4C(=O)CN(C(=O)C5CCOCC5)C[C@@H]34)cc2)c1 | . | -4 | . | 3 | . | .
O=C(N[C@@H]1C=C[C@H](CC(=O)N2CCc3ccccc3C2)O[C@H]1CO)C1CCOCC1 | . | -1 | . | -4 | . | .
Cc1nc(N/N=C/c2ccc(O)cc2O)cc(N2CCOCC2)n1 | 2 | 1 | -12 | 70* | 65* | 0
COC(=O)c1ccc(CSc2nc3sc(C(=O)O)c(C)c3c(=O)[nH]2)cc1 | . | 1 | -1 | -2 | . | 0
Cc1cc(C)nc(N2CCCC(C(=O)Nc3ccc4c(c3)OCO4)C2)n1 (centres undefined) | 1 | . | . | . | 1 | .
CNC[C@@H]1Oc2cc(C#Cc3ccccn3)ccc2S(=O)(=O)N([C@H](C)CO)C[C@H]1C | . | -3 | . | 0 | 46* | 0
COc1ccc(Cc2c(C(C)(C)C)nc3c(C)cc(Br)cn23)c(C)c1 | . | 1 | -6 | 3 | . | 44*
CC(C)C(=O)Nc1ccc2c(c1)C(=O)N(C)[C@@H]1CC[C@H](CC(=O)NCc3ccccc3)O[C@H]1CO2 | . | 0 | 0 | -18 | . | 0
CCCC(=O)Nc1nc(-c2ccc(Cl)s2)cs1 | 2 | -14 | 16 | 2 | -12 | 0
